Series [1] concerns the target T1, Free fatty acid receptor 1 (Homo sapiens, UniProt O14842). Description: Agonist activity at human GPR40 expressed in CHO cells assessed as increase in intracellular Ca2+ flux by Fluo 4-AM dye based assay. Type of series: functional, cell-based. (In general: Calcium assays in cells follow changes in intracellular calcium, usually with a dye or a luminescent sensor.)

The target in series [2] is Free fatty acid receptor 1 (Mus musculus) (UniProt Q76JU9). Description: Agonist activity at GPR40 in mouse MIN6 cells assessed as increase in 25 mM glucose-stimulated insulin secretion at 300 nM after 1 hr by ELISA. Format: cell-based. In a few lines: (§1)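 MIN6 cells pre-incubated 2 h at 37 ℃ in KRBH buffer with 0.1% BSA, then stimulated 1 h at 37 ℃ with 2 mM or 25 mM glucose, alone or with test agents. Insulin secreted into supernatant quantified by ELISA; mean ± SD of four independent experiments, compared with DMSO.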
(An ELISA detects its analyte on a solid surface through an enzyme-linked reagent.)

The target is the same in series [3]. Description: Agonist activity at GPR40 in mouse MIN6 cells assessed as increase in 25 mM glucose-stimulated insulin secretion at 10 uM after 1 hr by ELISA. Format: cell-based. The method in brief:
as §1

Series [4] can be described thus: Cmax in Sprague-Dawley rat plasma at 1 mg/kg, iv by LC/MS analysis. Format: ADME, organism-based. Details: dose 1 mg/kg, route intravenous. In a few lines: (§2)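 Male SD rats (200 ± 20 g), acclimated 7 days, fasted overnight with water; n = 4 per route, 10 mg/kg by oral gavage or 1 mg/kg iv via tail vein. Plasma separated by centrifugation and stored at -80 ℃; drug measured by ESI triple-quadrupole LC-MS. Parameters from non-compartmental analysis, reported as mean ± SD. F = (AUCpo/Dosepo)/(AUCiv/Doseiv) × 100%.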

Series [5] is described as follows: AUC (0 to t) in Sprague-Dawley rat plasma at 10 mg/kg administered via oral gavage by LC/MS analysis. Format: ADME, organism-based. In a few lines: as §2
In series [6] the target is T1, Free fatty acid receptor 1. The series can be described thus: Agonist activity at human GPR40 expressed in HEK293T cells transfected with 0.05 ug of GPR40 expression plasmid assessed as increase in intracellular Ca2+ flux by Fluo 4-AM dye based assay. Format: functional, cell-based. To be noted: HEK-293T. The method in brief:
(§3)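 Plasmid titration: HEK293T cells transiently transfected with 5 μg or 0.05 μg hGPR40 expression plasmid, plated on poly-D-lysine and held 24 h. Loaded with Fluo 4-AM (3 μM) and probenecid (2.5 mM) in HBSS/0.1% BSA for 90 min, washed, equilibrated 10 min. Ca2+ response measured as change in 585/525 ratio after compound addition; mean ± SD of three experiments.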

Series [7] deals with Free fatty acid receptor 1 (Mus musculus) (UniProt Q76JU9). Description: Agonist activity at GPR40 in mouse MIN6 cells assessed as increase in 2 mM glucose-stimulated insulin secretion at 0.1 to 3 uM after 1 hr by ELISA. Type of series: cell-based. The method in brief:
as §1

Series [8] in a line: Half life in Sprague-Dawley rat plasma at 1 mg/kg, iv by LC/MS analysis. Type of series: ADME, organism-based. In a few lines:
as §2

Series [9] in a line: Tmax in Sprague-Dawley rat plasma at 10 mg/kg administered via oral gavage by LC/MS analysis. Format: ADME, organism-based. In a few lines:
as §2

Series [10] concerns Mus musculus. Description: Antidiabetic activity in ICR mouse assessed as decrease in blood glucose AUC at 10 to 20 mg/kg, po administered 30 mins prior to glucose challenge measured 120 mins post dose by OGTT. Format: functional, organism-based. In a few lines: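 Six-week-old male ICR mice fasted 16 h, n = 10 per group, dosed orally in 0.5% methylcellulose/20% PEG400 (10 or 20 mg/kg). Oral glucose load 2.5 g/kg by gavage 30 min later. Tail-vein glucose read at -30, 0, 30, 60, 90 and 120 min; AUC0-120 min computed and compared with vehicle.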

Series [11] can be described thus: Oral bioavailability in Sprague-Dawley rat plasma at 10 mg/kg administered via gavage by LC/MS analysis. Type of series: ADME, organism-based. In a few lines: as §2
Series [12] can be described thus: Cmax in Sprague-Dawley rat plasma at 10 mg/kg administered via oral gavage by LC/MS analysis. Type of series: ADME, organism-based. Further details: dose 10 mg/kg, route oral. The method in brief:
as §2

Series [13] addresses T1, Free fatty acid receptor 1. The series can be described thus: Agonist activity at human GPR40 expressed in CHO cells assessed as increase in intracellular Ca2+ flux by Fluo 4-AM dye based assay relative to 3-(4-((2',6'-dimethylbiphenyl-3-yl)methoxy)phenyl)propanoic acid. Type of series: functional, cell-based. In a few lines: (§4)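 CHO cells stably expressing hGPR40 or hGPR120, seeded and incubated overnight at 37 ℃, 5% CO2. Loaded 90 min with Fluo 4-AM (3 μM) and probenecid (2.5 mM) in HBSS/0.1% BSA, washed, equilibrated 10 min. Ca2+ read as change in 585/525 ratio before and after compound addition; EC50 and Emax fitted from curves, Emax relative to reference agonist 4; mean ± SD, three independent experiments.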

Series [14] is described as follows: Half life in Sprague-Dawley rat plasma at 10 mg/kg administered via oral gavage by LC/MS analysis. Format: ADME, organism-based. In a few lines: as §2
Series [15] can be described thus: Mean residence time (last) in Sprague-Dawley rat plasma at 10 mg/kg administered via oral gavage by LC/MS analysis. Format: ADME, organism-based. The method in brief: as §2
The target in series [16] is T1, Free fatty acid receptor 1. The series can be described thus: Agonist activity at human GPR40 expressed in HEK293T cells transfected with 5 ug of GPR40 expression plasmid assessed as increase in intracellular Ca2+ flux by Fluo 4-AM dye based assay. Format: functional, cell-based. The settings on record: HEK-293T. The method in brief:
as §3

Series [17] in a line: Mean residence time (last) in Sprague-Dawley rat plasma at 1 mg/kg, iv by LC/MS analysis. Format: ADME, organism-based. The method in brief:
as §2

A short description of series [18]: Inhibition of hepatobiliary transporter in Sprague-Dawley rat sandwich-cultured rat hepatocytes assessed as decrease in d8-TCA by measuring biliary excretion index at 1 to 25 uM incubated for 15 mins followed by d8-TCA addition measured after 15 mins by LC-MS/MS analysis. Type of series: ADME. The settings on record: 0.25 h. The method in brief: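 Sandwich-cultured hepatocytes from male SD rats exposed to compound 15 min in standard HBSS. Cells rinsed and pre-incubated 15 min at 37 ℃ in standard or Ca2+-free HBSS, then incubated 15 min with compound plus 1 µM d8-TCA. Washed with ice-cold PBS; cellular d8-TCA measured by LC-MS/MS. BEI = (A_HBSS – A_Ca-free)/A_HBSS × 100%.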

For series [19], the target named is T2, Free fatty acid receptor 4 (Homo sapiens, UniProt Q5NUL3).
T2 sequence (Q5NUL3 whole entry): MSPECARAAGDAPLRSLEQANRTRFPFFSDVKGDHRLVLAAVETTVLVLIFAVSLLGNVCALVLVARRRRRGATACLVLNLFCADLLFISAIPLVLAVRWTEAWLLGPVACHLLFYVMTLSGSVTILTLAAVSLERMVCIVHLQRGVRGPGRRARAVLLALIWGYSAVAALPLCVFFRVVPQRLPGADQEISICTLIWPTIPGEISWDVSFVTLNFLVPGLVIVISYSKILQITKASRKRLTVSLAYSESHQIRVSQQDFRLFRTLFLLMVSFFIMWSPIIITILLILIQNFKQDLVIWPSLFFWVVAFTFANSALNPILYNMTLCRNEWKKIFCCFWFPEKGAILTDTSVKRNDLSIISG
The series can be described thus: Agonist activity at human GPR120 expressed in CHO cells assessed as increase in intracellular Ca2+ flux by Fluo 4-AM dye based assay. Format: functional, cell-based. In a few lines: as §4

In series [20] the target is T3, Peroxisome proliferator-activated receptor gamma (Homo sapiens, UniProt P37231).
T3 sequence (P37231 whole entry): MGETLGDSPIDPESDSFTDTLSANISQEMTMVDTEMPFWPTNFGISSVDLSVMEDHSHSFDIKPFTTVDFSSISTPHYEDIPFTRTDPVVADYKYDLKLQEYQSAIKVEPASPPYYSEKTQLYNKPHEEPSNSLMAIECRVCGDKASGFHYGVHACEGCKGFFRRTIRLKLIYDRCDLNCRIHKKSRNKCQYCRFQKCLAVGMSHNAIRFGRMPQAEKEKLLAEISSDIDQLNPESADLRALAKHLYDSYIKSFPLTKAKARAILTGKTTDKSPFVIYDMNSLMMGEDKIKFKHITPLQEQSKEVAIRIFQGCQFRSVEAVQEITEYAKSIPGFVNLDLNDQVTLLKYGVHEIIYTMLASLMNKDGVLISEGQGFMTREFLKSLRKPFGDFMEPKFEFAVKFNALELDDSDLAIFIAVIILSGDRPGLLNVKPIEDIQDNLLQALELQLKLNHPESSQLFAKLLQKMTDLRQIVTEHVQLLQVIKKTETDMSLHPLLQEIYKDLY
The series can be described thus: Agonist activity at PPARgamma (unknown origin) expressed in HEK293T cells by luciferase reporter gene assay. Format: cell-based. Background: In a reporter assay the amount or activity of a reporter protein is the signal.

Series [21] in a line: AUC (0 to t) in Sprague-Dawley rat plasma at 1 mg/kg, iv by LC/MS analysis. Format: ADME, organism-based. In a few lines: as §2

Activity calls are given as the source filed them.

Sequence of Free fatty acid receptor 1 (Mus musculus) (Q76JU9 whole entry): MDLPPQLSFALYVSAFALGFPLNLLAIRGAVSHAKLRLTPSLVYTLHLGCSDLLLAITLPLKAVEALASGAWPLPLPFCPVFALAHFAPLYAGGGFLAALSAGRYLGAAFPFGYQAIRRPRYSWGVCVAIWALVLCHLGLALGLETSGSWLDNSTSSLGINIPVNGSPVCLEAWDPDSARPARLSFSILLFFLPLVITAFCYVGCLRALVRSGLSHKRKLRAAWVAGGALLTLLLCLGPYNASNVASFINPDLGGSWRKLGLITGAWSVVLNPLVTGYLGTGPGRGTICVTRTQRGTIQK
T1 sequence (O14842 whole entry): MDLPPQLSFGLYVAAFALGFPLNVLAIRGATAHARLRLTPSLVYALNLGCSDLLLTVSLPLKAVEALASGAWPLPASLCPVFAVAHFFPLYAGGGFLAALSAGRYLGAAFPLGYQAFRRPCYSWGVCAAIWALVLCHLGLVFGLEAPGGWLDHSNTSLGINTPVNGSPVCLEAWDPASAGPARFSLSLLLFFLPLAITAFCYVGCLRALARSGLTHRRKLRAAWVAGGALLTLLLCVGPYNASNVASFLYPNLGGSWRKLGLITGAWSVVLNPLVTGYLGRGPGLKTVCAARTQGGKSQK

The EC50 is the concentration needed to bring the measured effect to its halfway point. As usually defined, the Cmax is the maximum level reached in the sampled fluid or tissue. Broadly, the AUC(0-t) is the area under the concentration-time curve up to a stated or last time point. A low value points to less exposure. What is called half-life is the time needed for the level to fall by half in the phase considered. Read a low half-life as fast loss. As a reminder, the Tmax is the time from dosing to the highest level. In general, bioavailability refers to dose-corrected exposure relative to a reference, in per cent. The term Emax denotes the greatest response seen or fitted, relative to the assay's reference. As a reminder, the MRT last is a mean duration of stay, worked out from the concentration-time curve. In the case of `CC#C[C@@H](CC(=O)O)c1ccc(OCc2cccc(-c3c(C)cc(OCCCS(C)(=O)=O)cc3C)c2)s1`, the EC50 in series [1] was 0.081 µM; in [19], more than 10 µM; in series [20] it was more than 10 µM. For the same molecule, the result in [2], in series [3], in series [6], in [10] and in series [16] was Active. Besides, the highest concentration (Cmax) stood at 2180 ng/mL in [4] and 834 ng/mL in series [12]. Besides, the AUC(0-t) in series [5] came out at 4420 ng·h/mL; in [21] it was 3320 ng·h/mL. In addition, in series [7], the result was inactive. In addition, the results for the half-life in series [8] and in [14] were 3.8 h and 3.9 h, respectively. The Tmax in series [9] was 1 h. Further, in [11], the bioavailability was 13.3%. Besides, the Emax in [13] was determined as 244%. In addition, the MRT last in series [15] was 5 h; in series [17], 3.2 h. In addition, in series [18], the Activity entry is recorded as “Not Active”.
